Measured values taken from ChEMBL document CHEMBL2021903, “3-Deoxy-3,4-dehydro analogs of XM462. Preparation and activity on sphingolipid metabolism and cell fate” (Bioorg Med Chem, 2012).
The source made the active and inactive calls. The rule behind the calls is not given here.

Experiments:
HCT-116 [1] = assay: Effect on sphingolipidome in human HCT116 cells assessed as increase in dihydrosphingomyelins per 10^6 cells at 10 uM after 14 hrs by UPLC-TOF analysis relative to control; type: functional, cell-based
Procedure, shortened: (§1)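 Cells incubated with compound at 10 µM, 24 h (A549) or 14 h (HCT116); lipids then extracted and profiled. Long-chain bases and phosphates were read by LC-MS/MS (positive electrospray, selected reaction monitoring, C17-dihydrosphingosine and C17-dihydrosphingosine-1-phosphate transitions monitored). Amounts expressed as pmol per 10⁶ cells. Mean ± SD of triplicates; unpaired two-tailed t-test versus control.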

HCT-116 [2] = assay: Effect on sphingolipidome in human HCT116 cells assessed as dihydrosphingosine-1-phosphate level per 10^6 cells at 10 uM after 14 hrs […] relative to control; type: functional, cell-based
HCT-116 [3] = assay: Effect on sphingolipidome in human HCT116 cells assessed as increase in dihydroceramide per 10^6 cells at 10 uM after 14 hrs by UPLC-TOF analysis relative to control; type: functional; procedure, shortened: as §1
HCT-116 [4] = assay: Effect on sphingolipidome in human HCT116 cells assessed as increase in C18-ceramide per 10^6 cells at 10 uM after 14 hrs by UPLC-TOF analysis relative to control (reference value: 3.9 +/- 0.3 pmol/10^6 cells); type: functional; procedure, shortened: as §1
A549 [5] = assay: Effect on sphingolipidome in human A549 cells assessed as increase in C18-ceramide per 10^6 cells at 10 uM after 24 hrs by UPLC-TOF analysis (reference value: 4.8 +/- 0.5 pmol/10^6 cells); type: functional; procedure, shortened: as §1
HCT-116 [6] = assay: Effect on sphingolipidome in human HCT116 cells assessed as increase in glucosyldihydroceramides per 10^6 cells at 10 uM after 14 hrs by UPLC-TOF analysis relative to control; type: functional, cell-based; procedure, shortened: as §1
HCT-116 [7] = assay: Induction of […] in human HCT116 cells at 20 uM after 14 hrs by Annexin V-propidium iodide staining based flow cytometry; type: functional
HCT-116 [8] = assay: Effect on sphingolipidome in human HCT116 cells assessed as reduction in C16-sphingomyelin per 10^6 cells at 10 uM after 14 hrs by UPLC-TOF analysis relative to control; type: functional, cell-based; procedure, shortened: as §1
HCT-116 [9] = assay: Effect on sphingolipidome in human HCT116 cells assessed as reduction in sphingomyelins per 10^6 cells at 10 uM after 14 hrs by UPLC-TOF analysis relative to control; type: functional, cell-based; procedure, shortened: as §1
HCT-116 [10] = assay: Induction of apoptosis in human HCT116 cells at 15 uM after 14 hrs by Annexin V-propidium iodide staining based flow cytometry; type: functional, cell-based
Procedure, shortened: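 HCT116 (clone 40–16) in low-glucose DMEM with 10% FBS and 1% penicillin–streptomycin, seeded 2.5×10⁵ cells/mL. After 24 h, medium replaced with compound-containing medium; ethanol vehicle to controls. After incubation, cells PBS-washed, trypsinized, stained with Annexin V and propidium iodide, analysed by flow cytometry. Mean ± SD, 3 experiments in triplicate.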

HCT-116 [11] = assay: Effect on sphingolipidome in human HCT116 cells assessed as sphingosine-1-phosphate level per 10^6 cells at 10 uM after 14 hrs by UPLC-TOF analysis (reference value: 1.49 +/- 0.70/10^6 cells); type: functional; procedure, shortened: as §1
HCT-116 [12] = assay: Effect on sphingolipidome in human HCT116 cells assessed as reduction in glucosylceramides per 10^6 cells at 10 uM after 14 hrs by UPLC-TOF analysis relative to control; type: functional, cell-based; procedure, shortened: as §1
A549 [13] = assay: Effect on sphingolipidome in human A549 cells assessed as increase in dihydroceramide per 10^6 cells at 10 uM after 24 hrs by UPLC-TOF analysis relative to control; type: functional; procedure, shortened: as §1
[14] = target: T1, Ceramide glucosyltransferase (Homo sapiens) (UniProt Q16739); assay: Inhibition of GlcCer synthase in human A549 cells using CerC6NBD as substrate preincubated for 24 hrs prior substrate addition measured after 3 hrs by HPLC-FD analysis; type: cell-based
T1 sequence (whole entry): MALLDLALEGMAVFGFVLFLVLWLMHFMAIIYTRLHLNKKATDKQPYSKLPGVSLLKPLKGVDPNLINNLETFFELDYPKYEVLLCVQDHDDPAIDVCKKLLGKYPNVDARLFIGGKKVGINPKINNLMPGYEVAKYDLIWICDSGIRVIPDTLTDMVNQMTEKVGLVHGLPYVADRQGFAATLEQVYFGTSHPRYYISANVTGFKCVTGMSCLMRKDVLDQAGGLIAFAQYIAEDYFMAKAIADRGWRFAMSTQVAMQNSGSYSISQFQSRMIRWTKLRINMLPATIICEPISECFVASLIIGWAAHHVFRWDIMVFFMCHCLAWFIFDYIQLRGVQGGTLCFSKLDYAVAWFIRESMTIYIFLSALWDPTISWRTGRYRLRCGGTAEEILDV

HCT-116 [15] = assay: Effect on sphingolipidome in human HCT116 cells assessed as reduction in C24-ceramide per 10^6 cells at 10 uM after 14 hrs by UPLC-TOF analysis relative to control; type: functional, cell-based; procedure, shortened: as §1
[16] = target: T2, Sphingolipid delta(4)-desaturase DES1 (Homo sapiens) (UniProt O15121); assay: Inhibition of Des1 in human A549 cells assessed as formation of CerC6NBD from dhCerC6NBD at =>100 uM after 4 hrs by HPLC-FD analysis; type: cell-based
T2 sequence (whole entry): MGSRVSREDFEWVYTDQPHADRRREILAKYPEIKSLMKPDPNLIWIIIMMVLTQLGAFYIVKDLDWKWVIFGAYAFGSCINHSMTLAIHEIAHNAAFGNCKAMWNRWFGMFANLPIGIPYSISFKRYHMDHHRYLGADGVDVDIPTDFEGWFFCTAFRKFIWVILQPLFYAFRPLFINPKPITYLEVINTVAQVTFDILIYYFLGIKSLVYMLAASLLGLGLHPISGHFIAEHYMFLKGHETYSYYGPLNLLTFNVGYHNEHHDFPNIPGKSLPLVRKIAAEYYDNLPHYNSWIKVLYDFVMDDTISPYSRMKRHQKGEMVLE
Procedure, shortened: (§2)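 Des1 activity in A549 and HCT116 cells: intact cells seeded 2×10⁵/well and incubated 4 h with dhCerC6NBD and compound. Dose–response used cell lysates incubated 4 h with 10 µM dhCerC6NBD plus graded compound. CerC6NBD measured by HPLC with fluorescence detection. IC50 from sigmoidal variable-slope regression; mean ± SD, three experiments in triplicate.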

[17] = target: T2, Sphingolipid delta(4)-desaturase DES1 (Homo sapiens); assay: Inhibition of Des1 in human HCT116 cells assessed as formation of CerC6NBD from dhCerC6NBD at =>100 uM after 4 hrs by HPLC-FD analysis; type: cell-based; conditions: HCT-116; procedure, shortened: as §2

CCCCCCCCCCCCCS/C=C/[C@H](CO)NC(=O)CCCCCCC
Activity (HCT-116 [1]): Active | Activity (HCT-116 [2]): inactive | fold change (FC) (HCT-116 [3]): 8.5 | Activity (HCT-116 [4]): 16 pmol | Activity (A549 [5]): 11.5 pmol | Activity (HCT-116 [6]): Active | Activity (HCT-116 [7]): inactive | Activity (HCT-116 [8]): Active | Activity (HCT-116 [9]): Active | Activity (HCT-116 [10]): Active | Activity (HCT-116 [11]): 1.25 pmol | Activity (HCT-116 [12]): Active | fold change (FC) (A549 [13]): 3.5 | inhibition [14]: inactive | Activity (HCT-116 [15]): Active

CCCCCCCCCCCCCS/C=C/[C@H](CO)NC(=O)c1ccc(C(C)(C)C)cc1
inhibition [16]: 50% | inhibition [17]: 50% | inhibition [14]: inactive

CCCCCCCCCCCCCS/C=C/[C@H](CO)NC(=O)C(C)(C)C
Activity (HCT-116 [1]): Active | inhibition [16]: 50% | Activity (HCT-116 [2]): inactive | fold change (FC) (HCT-116 [3]): 4.5 | Activity (HCT-116 [4]): 10.8 pmol | Activity (A549 [5]): 7 pmol | Activity (HCT-116 [6]): Active | Activity (HCT-116 [7]): inactive | Activity (HCT-116 [8]): Active | Activity (HCT-116 [9]): Active | inhibition [17]: 50% | Activity (HCT-116 [10]): Active | Activity (HCT-116 [11]): 2.17 pmol | Activity (HCT-116 [12]): Active | fold change (FC) (A549 [13]): 1.9 | inhibition [14]: inactive | Activity (HCT-116 [15]): Active
